Nine compounds from ChEMBL document CHEMBL1143767, “Identification, biological activity, and mechanism of the anti-ischemic quinolone analog” (2007) can be followed below.

The subject of one assay is Serratia marcescens. Briefly: Antibacterial activity against Serratia marcescens ATCC 27117 after 16 to 18 hrs by agar dilution method. The assay is classed as functional. The gist of the method: (§1)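 Agar dilution MIC per CLSI on Mueller Hinton agar. Stocks were diluted in DMSO or 0.1 M NaOH as a twofold series, with final concentrations 0.06–128. Plates were spotted at 10⁴ cfu/spot and incubated in ambient air at 36 °C for 16–18 h. MIC was the lowest concentration that prevented visible growth.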
(In general: In agar dilution, organisms are placed on agar that contains the substance at set levels.)

For a further assay, the system named is Enterococcus faecalis. Briefly: Antibacterial activity against Enterococcus faecalis ATCC 29212 after 16 to 18 hrs by agar dilution method. It is filed as functional. The gist of the method: (§2)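 Agar dilution MIC following CLSI guidance. E. faecalis was grown on Brain–Heart Infusion agar and the other strains on Mueller Hinton agar. Compounds were diluted in DMSO or 0.1 M NaOH in twofold steps to give final concentrations of 0.06–128 µg/mL. Inocula of 10^4 cfu/spot were incubated 16–18 h at 36 °C in ambient air. MIC was taken as the lowest concentration preventing visible growth.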

Assay [1] deals with Staphylococcus epidermidis. Put plainly: Antibacterial activity against Staphylococcus epidermidis ATCC 12228 after 16 to 18 hrs by agar dilution method. It is filed as functional. The method in brief: as §2
In the next assay the test system is Staphylococcus aureus. Briefly: Antibacterial activity against Staphylococcus aureus ATCC 25923 after 16 to 18 hrs by agar dilution method. It is filed as functional. The method in brief:
as §2

Assay [2] deals with SH-SY5Y. Put plainly: Cell viability of human SH-SY5Y cells at 0.1 uM after 24 hrs by MTS assay. The assay is classed as functional. The gist of the method: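 SH-SY5Y cells were grown in 1:1 EMEM/F12K with 10% heat-inactivated FBS at 37 °C and 5% CO₂. One day after plating, cells were pretreated with compound for 2 h, then exposed to hydrogen peroxide for 24 h. MTS reagent was added for 3 h at 37 °C and OD read at 490 nm. Viability is % of control, from at least two independent experiments in triplicate.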
For orientation: Formazan colour is commonly taken as a measure of viable cells.

Another assay deals with Bacillus subtilis. Put plainly: Antimicrobial activity against Bacillus subtilis ATCC 6633 after 16 to 18 hrs by agar dilution method. It is filed as functional. The method in brief:
as §1

Assay [3] deals with SH-SY5Y. Briefly: Enhancement of cell viability of human SH-SY5Y cells at 0.1 uM after 24 hrs by MTS assay relative to control. It is filed as functional. The gist of the method:
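SH-SY5Y neuroblastoma cells were grown in 1:1 EMEM/F12K with 10% heat-inactivated FBS at 37 °C, 5% CO2. After 1 day, cells were pretreated with compound at 0.1 µM for 2 h, then exposed to 200 µM H2O2 for 24 h. Viability was read by MTS (3 h, 37 °C, OD 490 nm) as a percentage of control. At least two independent experiments, each in triplicate.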

A further assay has as its system Enterobacter cloacae. Put plainly: Antibacterial activity against Enterobacter cloacae ATCC 13047 after 16 to 18 hrs by agar dilution method. The assay is classed as functional.
Another assay has as its system Escherichia coli. Briefly: Antibacterial activity against Escherichia coli ATCC 25922 after 16 to 18 hrs by agar dilution method. It is filed as functional. The method in brief: as §2
Assay [4] deals with Rattus norvegicus. Put plainly: Cardioprotective effect in Sprague-Dawley rat myocardial infarction model assessed as reduction of infract size in heart at 0.01 mg/kg, ip. The assay is classed as functional. More on the design: scale not given: the % may be the effect or the level left. To be noted: route intraperitoneal. The method in brief:
(§3)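 Male Sprague–Dawley rats (260–290 g) were anesthetized with ketamine ([…]) and xylazine (5 mg/kg). A single ip dose was given 1 h before regional myocardial ischemia (30 min), followed by 3 h reperfusion. After 1% Evans blue, the left ventricle was cut into two slices and stained with TTC. Infarct size was expressed as % of area at risk versus vehicle, using Student's t-test (P < 0.05).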

For assay [5], the system named is Rattus norvegicus. Put plainly: Antiischemic effect in Sprague-Dawley rat focal ischemic sroke model assessed as reduction of infract size in brain at 0.01 mg/kg, ip after 24 hrs under post-ischemic conditions. On the set-up: scale not given: the % may be the effect or the level left. To be noted: route intraperitoneal.
In assay [6] the test system is Rattus norvegicus. Briefly: Antiischemic effect in Sprague-Dawley rat focal ischemic sroke model assessed as reduction of infract size in brain at 0.001 mg/kg, ip after 24 hrs under pre-ischemic conditions. The assay is classed as functional. More on the design: scale not given: the % may be the effect or the level left. To be noted: route intraperitoneal. The gist of the method: (§4)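 Rat MCAO with 2 h ischemia and 22 h reperfusion, pre-ischemic regimen. Compound was given ip three times: 3 h and 1 h before, and 1 h after, MCA occlusion. Brains were removed 24 h after ischemia, cut into seven slices, and stained with TTC. Infarct volume was measured by computer-assisted planimetry and expressed as % reduction versus vehicle-treated rats.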

In assay [7] the test system is Rattus norvegicus. Put plainly: Antiischemic effect in Sprague-Dawley rat focal ischemic sroke model assessed as reduction of infract size in brain at 0.01 mg/kg, ip after 24 hrs under pre-ischemic conditions. It is filed as functional. More on the design: scale not given: the % may be the effect or the level left. Conditions: route intraperitoneal. The gist of the method: as §4

In assay [8] the test system is Rattus norvegicus. Put plainly: Cardioprotective effect in Sprague-Dawley rat myocardial infarction model assessed as reduction of infract area in heart at 0.01 mg/kg, ip. Conditions: route intraperitoneal. It is filed as functional. On the set-up: scale not given: the % may be the effect or the level left. The gist of the method:
as §3

Assay [9] has as its system Rattus norvegicus. Put plainly: Cardioprotective effect in Sprague-Dawley rat myocardial infarction model assessed as reduction of infract size in heart at 0.001 mg/kg, ip. The assay is classed as functional. On the set-up: scale not given: the % may be the effect or the level left. Conditions: route intraperitoneal. The method in brief:
as §3

The subject of assay [10] is Rattus norvegicus. Put plainly: Cardioprotective effect in Sprague-Dawley rat myocardial infarction model assessed as reduction of infract area in heart at 0.001 mg/kg, ip. The assay is classed as functional. On the set-up: scale not given: the % may be the effect or the level left. To be noted: route intraperitoneal. The method in brief: as §3
Assay [11] concerns Rattus norvegicus. Put plainly: Cardioprotective effect in Sprague-Dawley rat myocardial infarction model assessed as reduction of infract area in heart at 0.1 mg/kg, ip. It is filed as functional. More on the design: scale not given: the % may be the effect or the level left. Conditions: route intraperitoneal. The method in brief: as §3
Assay [12] relates to Rattus norvegicus. Put plainly: Antiischemic effect in Sprague-Dawley […] sroke model assessed as reduction of infract size in brain at 0.1 mg/kg, ip after 24 hrs under pre-ischemic conditions. To be noted: route intraperitoneal. More on the design: scale not given: the % may be the effect or the level left. It is filed as functional. The method in brief: as §4

Values after ≈ are worked out from the molar mass of the structure shown.

As usually defined, the MIC is the smallest concentration in the dilution series that meets the test's criterion for growth inhibition. In the case of `O=C(O)c1cn(C2CC2)c2cc(N3CCNCC3)c(F)cc2c1=O` [CIPROFLOXACIN], the MIC amounted to 0.125 µg/mL (≈ 0.377 µM) against Serratia marcescens; 2 µg/mL (≈ 6.04 µM) in the assay with Enterococcus faecalis; 1 µg/mL (≈ 3.02 µM) in [1]; 2 µg/mL (≈ 6.04 µM) against Staphylococcus aureus; 1 µg/mL (≈ 3.02 µM) in the assay on Bacillus subtilis. For the same compound, in the assay with SH-SY5Y [2], the Activity is 46.5%.

Compound `O=C(O)c1cn(C2CC2)c2ccc(F)cc2c1=O` had an Activity with SH-SY5Y [2] of 45.1%.

`O=C(O)c1cn(C2CC2)c2cc(N3CCCCC3)c(F)cc2c1=O` displayed an Activity in the assay with SH-SY5Y [2] of 44.1%.

For the compound `O=c1ccn(C2CC2)c2cc(N3CCNCC3)c(F)cc12`, the MIC with Serratia marcescens is 1 µg/mL (≈ 3.48 µM); with Enterococcus faecalis, 8 µg/mL (≈ 27.8 µM); in the assay on Enterobacter cloacae, 0.5 µg/mL (≈ 1.74 µM); in assay [1], 8 µg/mL (≈ 27.8 µM); in the assay with Staphylococcus aureus, 16 µg/mL (≈ 55.7 µM); against Escherichia coli, below 0.12 µg/mL. The same compound gave an MIC against Bacillus subtilis of 8 µg/mL (≈ 27.8 µM). In addition, the Activity in the assay on SH-SY5Y [3] is listed as 33%; with SH-SY5Y [2], 57.4%.

Turning to `O=C(O)c1cn(C2CC2)c2ccccc2c1=O`, in the assay with SH-SY5Y [2], the Activity is listed as 39%.

As to `O=C(O)c1cn(C2CC2)c2cc(N3CCNCC3)ccc2c1=O`, the MIC with Serratia marcescens was determined as 4 µg/mL (≈ 12.8 µM); against Enterococcus faecalis, 64 µg/mL (≈ 204 µM); in the assay with Enterobacter cloacae, 1 µg/mL (≈ 3.19 µM); in assay [1] it was 16 µg/mL (≈ 51.1 µM); in the assay with Staphylococcus aureus, 32 µg/mL (≈ 102 µM); with Escherichia coli, 0.5 µg/mL (≈ 1.6 µM). In the assay with Bacillus subtilis, this compound yielded an MIC of 8 µg/mL (≈ 25.5 µM). Also, the Activity in the assay with Rattus norvegicus [4] came to 26.6%; in the assay on Rattus norvegicus [5] it was 8.9%; in the assay on Rattus norvegicus [6] it was 9.6%; in the assay with Rattus norvegicus [7] it was 32.1%; in the assay with SH-SY5Y [3] it was 42%; in the assay with Rattus norvegicus [8], 53.1%. The Activity in the assay on Rattus norvegicus [9] is recorded as 14.2%; in the assay with Rattus norvegicus [10] it was 62.1%; in the assay on Rattus norvegicus [11], 78.3%; in the assay on Rattus norvegicus [12] it was 5.3%; in the assay on SH-SY5Y [2], 61.7%.

Regarding `O=C(O)c1cn(C2CC2)c2cc(C3CCNCC3)c(F)cc2c1=O`, the Activity with SH-SY5Y [2] amounted to 42.4%.

`O=C(O)c1cn(C2CC2)c2cc(N3CCNCC3)c(F)cc2c1=S`: in the assay on SH-SY5Y [2], the Activity came to 27.1%.

The compound `Cc1c(C(=O)O)c(=O)c2cc(F)c(N3CCNCC3)cc2n1C1CC1` displayed an Activity in the assay on SH-SY5Y [2] of 49.9%.
